Values after ≈ are worked out from the molar mass of the structure shown.
Columns and labels:
Staphylococcus aureus [1] = assay: Antibacterial activity against methicillin-sensitive Staphylococcus aureus NCTC 12981 after 16 hrs by microdilution method; assay type: functional; conditions: NCTC 12981, 16 h
How it was run: (§1)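 Broth microdilution in cation-adjusted Mueller-Hinton broth (20 mg/l Ca2+, 10 mg/L Mg2+), inoculum 5×10^5 CFU/mL. Compounds from DMSO stocks, final DMSO <1%, tested over 0.12–128 µg/ml. Incubated 37 °C and read visually after 16 h. MIC is the lowest concentration with no visible growth, determined at least twice and converted to µmol/L.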

Albumin [2] = molecular target: T1, Albumin (Homo sapiens, UniProt P02768); assay: Binding affinity to human serum albumin at 310K by fluorescence spectroscopic method; assay type: ADME; conditions: isolated protein
T1 sequence (P02768 whole entry): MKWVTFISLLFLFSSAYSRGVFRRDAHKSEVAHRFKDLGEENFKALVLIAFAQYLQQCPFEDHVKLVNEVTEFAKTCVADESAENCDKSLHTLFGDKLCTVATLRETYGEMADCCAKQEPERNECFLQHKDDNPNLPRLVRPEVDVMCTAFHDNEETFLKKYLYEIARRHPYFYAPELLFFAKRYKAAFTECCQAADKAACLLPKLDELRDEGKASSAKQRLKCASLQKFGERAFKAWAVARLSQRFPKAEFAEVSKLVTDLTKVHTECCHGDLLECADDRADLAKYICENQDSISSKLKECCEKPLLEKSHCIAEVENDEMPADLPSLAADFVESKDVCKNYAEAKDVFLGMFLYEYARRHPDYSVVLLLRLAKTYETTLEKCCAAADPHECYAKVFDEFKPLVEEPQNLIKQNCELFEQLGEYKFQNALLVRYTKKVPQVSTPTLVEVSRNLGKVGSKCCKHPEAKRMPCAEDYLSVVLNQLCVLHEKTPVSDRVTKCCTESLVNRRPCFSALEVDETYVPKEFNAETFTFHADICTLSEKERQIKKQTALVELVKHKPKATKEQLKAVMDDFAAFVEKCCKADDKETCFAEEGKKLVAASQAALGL
How it was run: (§2)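 Fatty acid-free HSA held at 5 × 10^-7 M in 30 mM PBS pH 7.38, titrated with compound DMSO stock at 0.5–8 molar equivalents (final DMSO ≤2%). Equilibrated 20 min after each addition. Fluorescence excitation 280 nm, emission 300–450 nm, PBS background subtracted. Quenching recorded at 293, 303 and 310 K and analysed by Stern-Volmer, molar ratio and van't Hoff treatment.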

Staphylococcus aureus [3] = assay: Antibacterial activity against Staphylococcus aureus EMRSA-15 after 16 hrs by microdilution method; assay type: functional; conditions: EMRSA-15, 16 h; how it was run: as §1
Albumin [4] = molecular target: T1, Albumin; assay: Binding affinity to human serum albumin assessed as change in entropy at 293K by Van't Hoff plot method; assay type: ADME; conditions: isolated protein; how it was run: as §2
Albumin [5] = molecular target: T1, Albumin; assay: Binding affinity to human serum albumin at 310K by Stern-Volmer plot method; assay type: ADME; conditions: isolated protein; how it was run: as §2
Albumin [6] = molecular target: T1, Albumin; assay: Binding affinity to human serum albumin at 303K by Stern-Volmer plot method; assay type: ADME; conditions: isolated protein; how it was run: as §2
Albumin [7] = molecular target: T1, Albumin; assay: Binding affinity to human serum albumin at 293K by Van't Hoff plot method; assay type: ADME; conditions: isolated protein; how it was run: as §2
Staphylococcus aureus [8] = assay: Antibacterial activity against Norfloxacin-resistant Staphylococcus aureus 1199B over-expressing NorA after 16 hrs by microdilution method; assay type: functional
How it was run: (§3)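 Broth microdilution in cation-adjusted Mueller-Hinton broth (20 mg/l Ca2+, 10 mg/L Mg2+), inoculum 5×10^5 CFU/mL. Compounds in DMSO, solvent under 1% in well, tested over 0.12-128 µg/ml. […] Each determined at least twice; values converted to µmol/L.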

Escherichia coli = assay: Antibacterial activity against Escherichia coli NCTC 12241 after 16 hrs by microdilution method; assay type: functional; conditions: NCTC 12241, 16 h; how it was run: as §1
Staphylococcus aureus [9] = assay: Antibacterial activity against tetracycline/methicillin-resistant Staphylococcus aureus XU212 after 16 hrs by microdilution method; assay type: functional; conditions: XU212, 16 h; how it was run: as §3
Staphylococcus aureus [10] = assay: Antibacterial activity against erythromycin-resistant Staphylococcus aureus RN4220 after 16 hrs by microdilution method; assay type: functional; conditions: RN4220, 16 h; how it was run: as §3
[11] = Octanol/phosphate buffer distribution co-efficient, log D of the compound at 7.4 by shake-flask method; assay type: physicochemical; conditions: pH 7.4
How it was run: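 Shake-flask partition between octanol and 10 mM phosphate buffer pH 7.4. Compound stock 5.0 × 10^-3 M in buffer-saturated octanol. Aqueous concentration measured spectrophotometrically against a calibration curve; octanol concentration taken by difference. Three octanol/buffer volume ratios; mean ± 95% CI.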

Staphylococcus aureus [12] = assay: Antibacterial activity against methicillin-resistant Staphylococcus aureus NCTC 13373 after 16 hrs by microdilution method; assay type: functional; conditions: NCTC 13373, 16 h; how it was run: as §3
Albumin [13] = molecular target: T1, Albumin; assay: Binding affinity to human serum albumin assessed as Gibbs free energy change at 303K by Van't Hoff plot method; assay type: ADME; conditions: isolated protein; how it was run: as §2
Albumin [14] = molecular target: T1, Albumin; assay: Binding affinity to human serum albumin assessed as Gibbs free energy change at 310K by Van't Hoff plot method; assay type: ADME; conditions: isolated protein; how it was run: as §2
Bacillus subtilis = assay: Antibacterial activity against Bacillus subtilis NCTC 10400 after 16 hrs by microdilution method; assay type: functional; conditions: NCTC 10400, 16 h; how it was run: as §1
Albumin [15] = molecular target: T1, Albumin; assay: Binding affinity to human serum albumin at 293K by fluorescence spectroscopic method; assay type: ADME; conditions: isolated protein; how it was run: as §2
Albumin [16] = molecular target: T1, Albumin; assay: Binding affinity to human serum albumin at 293K by Stern-Volmer plot method; assay type: ADME; conditions: isolated protein; how it was run: as §2
Enterococcus faecalis = assay: Antibacterial activity against Enterococcus faecalis NCTC 12697 after 16 hrs by microdilution method; assay type: functional; conditions: NCTC 12697, 16 h; how it was run: as §1
Albumin [17] = molecular target: T1, Albumin; assay: Binding affinity to human serum albumin at 310K by Van't Hoff plot method; assay type: ADME; conditions: isolated protein; how it was run: as §2
Albumin [18] = molecular target: T1, Albumin; assay: Binding affinity to human serum albumin at 303K by Van't Hoff plot method; assay type: ADME; conditions: isolated protein; how it was run: as §2
[19] = Acidity constant, pKa of the compound at 5 x 10^-5 M by UV/Vis spectrophotometric titration method; assay type: physicochemical
How it was run: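 Spectrophotometric titration at 20 ± 0.5 °C of a 5 × 10^-5 M working solution (ethanol, then 10 mM phosphate buffer pH 10.44, I = 0.1 M NaCl). Acidified stepwise with H3PO4 to pH ~4, with pH monitored continuously. UV/Vis spectra 210–600 nm against blank. pKa2 taken from the slope of the linearized absorbance equation. Three sets; mean ± 95% CI.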

[20] = Cytotoxicity against human MRC5 cells; assay type: cell-based
Albumin [21] = molecular target: T1, Albumin; assay: Binding affinity to human serum albumin assessed as Gibbs free energy change at 293K by Van't Hoff plot method; assay type: ADME; conditions: isolated protein; how it was run: as §2
Albumin [22] = molecular target: T1, Albumin; assay: Binding affinity to human serum albumin at 303K by fluorescence spectroscopic method; assay type: ADME; conditions: isolated protein; how it was run: as §2
Albumin [23] = molecular target: T1, Albumin; assay: Binding affinity to human serum albumin assessed as change in enthalpy at 293K by Van't Hoff plot method; assay type: ADME; conditions: isolated protein; how it was run: as §2
Staphylococcus aureus [24] = assay: Potency index, ratio of norfloxacin MIC to test compound MIC for Norfloxacin-resistant Staphylococcus aureus 1199B over-expressing NorA; assay type: functional

O=C(O)/C(O)=C/C(=O)c1cc(C2CCCCC2)ccc1C1CCCCC1 showed an MIC (Staphylococcus aureus [1]) of 11 µM (≈ 3.92 µg/mL), a logKb (Albumin [2]) of 6.75 and an MIC (Staphylococcus aureus [3]) of 22 µM (≈ 7.84 µg/mL). The deltaS (Albumin [4]) was 96.76 J/mol/K, the KSV (Albumin [5]) was 1.48 ×10⁶ /M and the Ka (Albumin [5]) was 0.95 ×10⁶ /M. For the same molecule, the Kq (Albumin [5]) was 2.09 ×10¹⁴ /M/s, the KSV (Albumin [6]) was 1.6 ×10⁶ /M and the Ka (Albumin [6]) was 1.02 ×10⁶ /M. For the same molecule, the Kq (Albumin [6]) was 2.26 ×10¹⁴ /M/s, the lnK (Albumin [7]) was 14.36 M⁻¹ and the MIC (Staphylococcus aureus [8]) was 11 µM (≈ 3.92 µg/mL). For the same molecule, the MIC (Escherichia coli) was > 128 µg/mL, the MIC (Staphylococcus aureus [9]) was 11 µM (≈ 3.92 µg/mL) and the MIC (Staphylococcus aureus [10]) was 11 µM (≈ 3.92 µg/mL). For the same molecule, the logD [11] was 2.6, the MIC (Staphylococcus aureus [12]) was 11 µM and the deltaG (Albumin [13]) was -8.6 kcal/mol. The deltaG (Albumin [14]) was -8.75 kcal/mol, the MIC (Bacillus subtilis) was 125 µM (≈ 44.6 µg/mL) and the logKb (Albumin [15]) was 7.02. For the same molecule, the KSV (Albumin [16]) was 1.72 ×10⁶ /M, the Ka (Albumin [16]) was 1.06 ×10⁶ /M and the Kq (Albumin [16]) was 2.42 ×10¹⁴ /M/s. The MIC (Enterococcus faecalis) was 6 µM, the lnK (Albumin [17]) was 14.21 M⁻¹ and the lnK (Albumin [18]) was 14.29 M⁻¹. It also gave a pKa at 50 µM [19] of 7.56, an IC90 [20] of 30 µM and a deltaG (Albumin [21]) of -8.36 kcal/mol. The logKb (Albumin [22]) was 6.84 and the deltaH (Albumin [23]) was -1.59 kcal/mol.
For CC(C)c1cc(C(C)C)c(C(=O)/C=C(\O)C(=O)O)c(C(C)C)c1, the MIC (Staphylococcus aureus [1]) was 13 µM (≈ 4.14 µg/mL), the MIC (Staphylococcus aureus [3]) was 25 µM (≈ 7.96 µg/mL) and the MIC (Staphylococcus aureus [8]) was 25 µM (≈ 7.96 µg/mL). For the same molecule, the MIC (Escherichia coli) was > 128 µg/mL, the MIC (Staphylococcus aureus [9]) was 50 µM (≈ 15.9 µg/mL) and the MIC (Staphylococcus aureus [10]) was 50 µM (≈ 15.9 µg/mL). The MIC (Staphylococcus aureus [12]) was > 128 µg/mL, the MIC (Bacillus subtilis) was 25 µM (≈ 7.96 µg/mL) and the MIC (Enterococcus faecalis) was > 128 µg/mL. For the same molecule, the IC90 [20] was 90 µM.
With CCc1cc(CC)c(C(=O)/C=C(\O)C(=O)O)c(CC)c1 the MIC (Staphylococcus aureus [3]) was 232 µM (≈ 64.1 µg/mL), the MIC (Staphylococcus aureus [8]) was 116 µM (≈ 32.1 µg/mL) and the Ratio (Staphylococcus aureus [24]) was 10. For the same molecule, the MIC (Escherichia coli) was > 128 µg/mL, the MIC (Staphylococcus aureus [9]) was 232 µM (≈ 64.1 µg/mL) and the MIC (Staphylococcus aureus [10]) was 232 µM (≈ 64.1 µg/mL).
